According to ChEMBL document CHEMBL1933052, “Synthesis and anti-protozoal activity of novel dihydropyrrolo[3,4-d][1,2,3]triazoles” (Eur J Med Chem, 2012):
≈ marks a conversion by molar mass, not a printed value.

Columns and labels:
Leishmania donovani = experiment: Leishmanicidal activity against Leishmania donovani MHOM/ET/67/L82 amastigote forms after 72 hrs by resazurin assay; type: functional, organism-based; conditions: MHOM/ET/67/L82, 72 h
Plasmodium falciparum = experiment: Antimalarial activity against chloquine- and pyrimethamine-resistant Plasmodium falciparum K1 erythrocytic stage assessed as inhibition of [3H]hypoxanthine incorporation after 48 hrs by liquid scintillation counting; type: functional, organism-based
Procedure, shortened: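 Erythrocytic-stage cultures in hypoxanthine-free RPMI 1640 with 5% Albumax, exposed to serial drug dilutions at 37 °C under reduced oxygen for 48 h. 0.5 μCi [3H]-hypoxanthine per well was then added for a further 24 h. Cells were harvested onto glass-fibre filters and counted as CPM, expressed as % of untreated controls. IC50 was read from dose–response curves. Chloroquine was the reference.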

[1] = tested on: Trypanosoma brucei rhodesiense; experiment: Trypanocidal activity against Trypanosoma brucei rhodesiense STIB 900 bloodstream forms after 72 hrs by resazurin assay; type: functional, organism-based; conditions: STIB 900, 72 h
Procedure, shortened: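 Bloodstream forms, 10^4/well, in MEM with 25 mM HEPES, extra glucose, non-essential amino acids, 0.2 mM 2-mercaptoethanol, 1 mM pyruvate, 15% heat-inactivated horse serum; seven 3-fold dilutions 90 to 0.123 µg/mL; 37 °C, 5% CO2, 72 h; resazurin 2–4 h more; fluorescence ex 536/em 588 nm; melarsoprol standard.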

Trypanosoma cruzi = experiment: Trypanocidal activity against trypomastigote Trypanosoma cruzi Tulahuen C2C4 infected in L6 cells after 96 hrs by beta-galactosidase reporter gene assay; type: functional, organism-based; conditions: Tulahuen C2C4, L6, 96 h
L6 = experiment: Cytotoxicity against rat L6 cells after 72 hrs by resazurin assay; type: cell-based; conditions: L6, 72 h
Procedure, shortened: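 L6 rat skeletal myoblasts, 4×10^4 cells/well in RPMI 1640 with 10% FBS and L-glutamine; seven 3-fold serial dilutions, 90 to 0.123 µg/mL; 72 h; microscopic check of controls and sterility; resazurin added, 2 h further; fluorescence read at ex 536/em 588 nm.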

## O=C1[C@H]2N=NN(Cc3nc(-c4ccccc4)no3)[C@H]2C(=O)N1c1ccccc1
Leishmania donovani
  IC50: 1.6 µg/mL (≈ 4.27 µM)
Plasmodium falciparum
  IC50: 22.6 µg/mL (≈ 60.4 µM)
[1]
  IC50: 7 µg/mL (≈ 18.7 µM)
Trypanosoma cruzi
  IC50: 46.1 µg/mL (≈ 123 µM)
L6
  IC50: 47.3 µg/mL (≈ 126 µM)

## O=C1[C@H]2N=NN(Cc3nc(-c4ccc(Cl)cc4)no3)[C@H]2C(=O)N1c1ccccc1
Leishmania donovani
  IC50: 3.2 µg/mL (≈ 7.83 µM)
Plasmodium falciparum
  IC50: 24.9 µg/mL (≈ 60.9 µM)
[1]
  IC50: 17.2 µg/mL (≈ 42.1 µM)
Trypanosoma cruzi
  IC50: 49 µg/mL (≈ 120 µM)
L6
  IC50: 49.5 µg/mL (≈ 121 µM)

## O=C1[C@H]2N=NN(Cc3nc(-c4ccc(Br)cc4)no3)[C@H]2C(=O)N1c1ccccc1
Leishmania donovani
  IC50: 3.5 µg/mL (≈ 7.72 µM)
Plasmodium falciparum
  IC50: 26.9 µg/mL (≈ 59.3 µM)
[1]
  IC50: 18.2 µg/mL (≈ 40.2 µM)
Trypanosoma cruzi
  IC50: 54.9 µg/mL (≈ 121 µM)
L6
  IC50: 58.6 µg/mL (≈ 129 µM)

## O=C1[C@H]2N=NN(Cc3nc(-c4ccc(F)cc4)no3)[C@H]2C(=O)N1c1ccccc1
Leishmania donovani
  IC50: 4.1 µg/mL (≈ 10.4 µM)
Plasmodium falciparum
  IC50: 23.6 µg/mL (≈ 60.2 µM)
[1]
  IC50: 12.3 µg/mL (≈ 31.3 µM)
Trypanosoma cruzi
  IC50: 62.4 µg/mL (≈ 159 µM)
L6
  IC50: > 100 µg/mL

## Cc1ccc(-c2noc(CN3N=N[C@@H]4C(=O)N(c5ccccc5)C(=O)[C@@H]43)n2)cc1
Leishmania donovani
  IC50: 2.2 µg/mL (≈ 5.66 µM)
Plasmodium falciparum
  IC50: 13.2 µg/mL (≈ 34 µM)
[1]
  IC50: 8.4 µg/mL (≈ 21.6 µM)
Trypanosoma cruzi
  IC50: 38.9 µg/mL (≈ 100 µM)
L6
  IC50: 15.2 µg/mL (≈ 39.1 µM)

## O=C1[C@H]2N=NN(Cc3nc(-c4ccc(I)cc4)no3)[C@H]2C(=O)N1c1ccccc1
Leishmania donovani
  IC50: 3.6 µg/mL (≈ 7.2 µM)
Plasmodium falciparum
  IC50: 20.4 µg/mL (≈ 40.8 µM)
[1]
  IC50: 18.8 µg/mL (≈ 37.6 µM)
Trypanosoma cruzi
  IC50: 47.2 µg/mL (≈ 94.4 µM)
L6
  IC50: 48.6 µg/mL (≈ 97.2 µM)

## O=C1[C@H]2N=NN(Cc3nc(-c4ccc([N+](=O)[O-])cc4)no3)[C@H]2C(=O)N1c1ccccc1
Leishmania donovani
  IC50: 2 µg/mL (≈ 4.77 µM)
Plasmodium falciparum
  IC50: 14.7 µg/mL (≈ 35.1 µM)
[1]
  IC50: 8 µg/mL (≈ 19.1 µM)
Trypanosoma cruzi
  IC50: 41.1 µg/mL (≈ 98 µM)
L6
  IC50: > 100 µg/mL

## COc1ccc(-c2noc(CN3N=N[C@@H]4C(=O)N(c5ccccc5)C(=O)[C@@H]43)n2)cc1
Leishmania donovani
  IC50: 3.4 µg/mL (≈ 8.41 µM)
Plasmodium falciparum
  IC50: 17 µg/mL (≈ 42 µM)
[1]
  IC50: 16.9 µg/mL (≈ 41.8 µM)
Trypanosoma cruzi
  IC50: 54 µg/mL (≈ 134 µM)
L6
  IC50: > 100 µg/mL

## CSc1ccc(-c2noc(CN3N=N[C@@H]4C(=O)N(c5ccccc5)C(=O)[C@@H]43)n2)cc1
Leishmania donovani
  IC50: 3.5 µg/mL (≈ 8.32 µM)
Plasmodium falciparum
  IC50: 20.6 µg/mL (≈ 49 µM)
[1]
  IC50: 16.3 µg/mL (≈ 38.8 µM)
Trypanosoma cruzi
  IC50: 48.5 µg/mL (≈ 115 µM)
L6
  IC50: > 100 µg/mL

## O=C1[C@H]2N=NN(Cc3nc(-c4ccc(C(F)(F)F)cc4)no3)[C@H]2C(=O)N1c1ccccc1
Leishmania donovani
  IC50: 3.7 µg/mL (≈ 8.36 µM)
Plasmodium falciparum
  IC50: 15 µg/mL (≈ 33.9 µM)
[1]
  IC50: 13.9 µg/mL (≈ 31.4 µM)
Trypanosoma cruzi
  IC50: 51.4 µg/mL (≈ 116 µM)
L6
  IC50: 44.4 µg/mL (≈ 100 µM)

## CN(C)c1ccc(-c2noc(CN3N=N[C@@H]4C(=O)N(c5ccccc5)C(=O)[C@@H]43)n2)cc1
Leishmania donovani
  IC50: 4.5 µg/mL (≈ 10.8 µM)
Plasmodium falciparum
  IC50: 21 µg/mL (≈ 50.3 µM)
[1]
  IC50: 13.1 µg/mL (≈ 31.4 µM)
Trypanosoma cruzi
  IC50: 36.6 µg/mL (≈ 87.7 µM)
L6
  IC50: > 100 µg/mL

## O=C(Cn1ccnc1[N+](=O)[O-])NCc1ccccc1 [BENZNIDAZOLE]
Trypanosoma cruzi
  IC50: 0.464 µg/mL (≈ 1.78 µM)

## CCCCCCCCCCCCCCCCOP(=O)([O-])OCC[N+](C)(C)C [MILTEFOSINE]
Leishmania donovani
  IC50: 0.171 µg/mL (≈ 0.42 µM)

## COc1cc([C@@H]2c3cc4c(cc3[C@H](O)[C@H]3COC(=O)[C@H]23)OCO4)cc(OC)c1OC [PODOFILOX]
L6
  IC50: 0.007 µg/mL (≈ 0.0169 µM)
